According to ChEMBL document CHEMBL4257520, “Design, synthesis and bioactivity investigation of tetrandrine derivatives as potential anti-cancer agents” (Medchemcomm, 2018):
pIC50: −log10 of the molar value.

What was measured:
MDA-MB-231 = assay: Antiproliferative activity against human MDA-MB-231 cells after 48 hrs by MTT assay; type: functional, cell-based; settings: MDA-MB-231, 48 h
How it was run: (§1)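 MTT assay on human cancer lines held at 37 °C, 95% humidity, 5% CO2. Cells were exposed to compounds at 20.0–0.5 μM for 48 h, then washed twice with PBS. MTT (5 mg mL–1 in PBS) was added for 4 h at 37 °C, the formazan was dissolved in DMSO, and A490 was read. IC50 comes from replicate wells over three independent experiments.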

[1] = Antiproliferative activity against human WM9 cells after 48 hrs by MTT assay; type: functional, cell-based; settings: WM9, 48 h; how it was run: as §1
PC-3 = assay: Antiproliferative activity against human PC3 cells after 48 hrs by MTT assay; type: functional, cell-based; settings: PC-3, 48 h; how it was run: as §1
HEL = assay: Antiproliferative activity against HEL cells after 48 hrs by MTT assay; type: functional, cell-based; settings: Homo sapiens; how it was run: as §1
L02 = assay: Cytotoxicity against human HL7702 cells after 48 hrs by MTT assay; type: cell-based; settings: L02, 48 h
How it was run: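 Normal human liver HL7702 cells were assessed by MTT assay, with formazan absorbance as the read-out, to give an IC50 for cytotoxicity.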

K562 = assay: Antiproliferative activity against human K562 cells after 48 hrs by MTT assay; type: functional, cell-based; settings: K562, 48 h; how it was run: as §1

COc1cc(NS(=O)(=O)c2ccc(Br)cc2)c2cc1Oc1ccc(cc1)C[C@H]1c3cc(c(OC)cc3CCN1C)Oc1c(OC)c(OC)cc3c1[C@H](C2)N(C)CC3
pIC50 (MDA-MB-231): 5.25
pIC50 [1]: 5.07
pIC50 (PC-3): 5.40
pIC50 (HEL): 5.42
pIC50 (L02): 5.03
pIC50 (K562): 5.43

COc1cc(NS(=O)(=O)c2ccc(NC(C)=O)cc2)c2cc1Oc1ccc(cc1)C[C@H]1c3cc(c(OC)cc3CCN1C)Oc1c(OC)c(OC)cc3c1[C@H](C2)N(C)CC3
pIC50 (MDA-MB-231): 5.18
pIC50 [1]: 5.48
pIC50 (PC-3): 5.32
pIC50 (HEL): 4.97
pIC50 (L02): 4.76
pIC50 (K562): 5.46

CC[C@]1(O)C[C@H]2CN(CCc3c([nH]c4ccccc34)[C@@](C(=O)OC)(c3cc4c(cc3OC)N(C=O)[C@H]3[C@@](O)(C(=O)OC)[C@H](OC(C)=O)[C@]5(CC)C=CCN6CC[C@]43[C@@H]65)C2)C1 [VINCRISTINE]
pIC50 (MDA-MB-231): 5.01
pIC50 [1]: 5.37
pIC50 (PC-3): 5.27
pIC50 (HEL): 5.22
pIC50 (K562): 5.27

COc1cc(NS(=O)(=O)c2ccc(Cl)nc2)c2cc1Oc1ccc(cc1)C[C@H]1c3cc(c(OC)cc3CCN1C)Oc1c(OC)c(OC)cc3c1[C@H](C2)N(C)CC3
pIC50 (MDA-MB-231): 5.16
pIC50 [1]: 5.10
pIC50 (PC-3): 5.24
pIC50 (HEL): 5.22
pIC50 (L02): 4.71
pIC50 (K562): 5.23

COc1cc(NS(=O)(=O)c2cccc(Br)c2)c2cc1Oc1ccc(cc1)C[C@H]1c3cc(c(OC)cc3CCN1C)Oc1c(OC)c(OC)cc3c1[C@H](C2)N(C)CC3
pIC50 (MDA-MB-231): 5.42
pIC50 [1]: 5.77
pIC50 (PC-3): 5.46
pIC50 (HEL): 5.54
pIC50 (L02): 5.06
pIC50 (K562): 5.84

COc1cc(NS(=O)(=O)c2c(C)cc(C)cc2C)c2cc1Oc1ccc(cc1)C[C@H]1c3cc(c(OC)cc3CCN1C)Oc1c(OC)c(OC)cc3c1[C@H](C2)N(C)CC3
pIC50 (MDA-MB-231): 5.27
pIC50 [1]: 5.38
pIC50 (PC-3): 5.48
pIC50 (HEL): 5.32
pIC50 (L02): 4.67
pIC50 (K562): 5.49

CCCCS(=O)(=O)Nc1cc(OC)c2cc1C[C@H]1c3c(cc(OC)c(OC)c3Oc3cc4c(cc3OC)CCN(C)[C@H]4Cc3ccc(cc3)O2)CCN1C
pIC50 (MDA-MB-231): 5.27
pIC50 [1]: 5.20
pIC50 (PC-3): 5.28
pIC50 (HEL): 5.17
pIC50 (L02): 4.65
pIC50 (K562): 5.14

COc1cc(NS(=O)(=O)c2ccc(F)cc2)c2cc1Oc1ccc(cc1)C[C@H]1c3cc(c(OC)cc3CCN1C)Oc1c(OC)c(OC)cc3c1[C@H](C2)N(C)CC3
pIC50 (MDA-MB-231): 5.11
pIC50 [1]: 5.36
pIC50 (PC-3): 5.49
pIC50 (HEL): 5.80
pIC50 (L02): 4.92
pIC50 (K562): 5.48

COc1cc(NS(=O)(=O)c2ccc([N+](=O)[O-])cc2)c2cc1Oc1ccc(cc1)C[C@H]1c3cc(c(OC)cc3CCN1C)Oc1c(OC)c(OC)cc3c1[C@H](C2)N(C)CC3
pIC50 (MDA-MB-231): 5.15
pIC50 [1]: 5.37
pIC50 (PC-3): 5.35
pIC50 (HEL): 5.43
pIC50 (L02): 4.85
pIC50 (K562): 5.39

COc1cc(NS(=O)(=O)c2cccc([N+](=O)[O-])c2)c2cc1Oc1ccc(cc1)C[C@H]1c3cc(c(OC)cc3CCN1C)Oc1c(OC)c(OC)cc3c1[C@H](C2)N(C)CC3
pIC50 (MDA-MB-231): 5.20
pIC50 [1]: 5.47
pIC50 (PC-3): 5.71
pIC50 (HEL): 5.66
pIC50 (L02): 5.00
pIC50 (K562): 5.75

COc1cc(NS(=O)(=O)c2ccc(C(F)(F)F)cc2)c2cc1Oc1ccc(cc1)C[C@H]1c3cc(c(OC)cc3CCN1C)Oc1c(OC)c(OC)cc3c1[C@H](C2)N(C)CC3
pIC50 (MDA-MB-231): 5.18
pIC50 [1]: 5.35
pIC50 (PC-3): 5.42
pIC50 (HEL): 5.54
pIC50 (L02): 5.09
pIC50 (K562): 5.44

COc1cc(NS(=O)(=O)c2ccccc2[N+](=O)[O-])c2cc1Oc1ccc(cc1)C[C@H]1c3cc(c(OC)cc3CCN1C)Oc1c(OC)c(OC)cc3c1[C@H](C2)N(C)CC3
pIC50 (MDA-MB-231): 5.60
pIC50 [1]: 5.49
pIC50 (PC-3): 5.14
pIC50 (HEL): 5.24
pIC50 (L02): 4.79
pIC50 (K562): 5.30

COc1cccc(S(=O)(=O)Nc2cc(OC)c3cc2C[C@H]2c4c(cc(OC)c(OC)c4Oc4cc5c(cc4OC)CCN(C)[C@H]5Cc4ccc(cc4)O3)CCN2C)c1
pIC50 (MDA-MB-231): 5.34
pIC50 [1]: 5.39
pIC50 (PC-3): 5.40
pIC50 (HEL): 5.07
pIC50 (L02): 4.55
pIC50 (K562): 5.49

COc1ccc2cc1Oc1ccc(cc1)C[C@H]1c3cc(c(OC)cc3CCN1C)Oc1c(OC)c(OC)cc3c1[C@H](C2)N(C)CC3 [FANCHININ]
pIC50 (MDA-MB-231): 5.05
pIC50 [1]: 5.21
pIC50 (PC-3): 5.23
pIC50 (HEL): 5.13
pIC50 (L02): 4.35
pIC50 (K562): 4.93

COc1cc(NS(=O)(=O)c2ccccc2F)c2cc1Oc1ccc(cc1)C[C@H]1c3cc(c(OC)cc3CCN1C)Oc1c(OC)c(OC)cc3c1[C@H](C2)N(C)CC3
pIC50 (MDA-MB-231): 5.10
pIC50 [1]: 5.38
pIC50 (PC-3): 5.23
pIC50 (HEL): 5.52
pIC50 (L02): 4.79
pIC50 (K562): 5.23

COc1cc(NS(=O)(=O)c2ccccc2)c2cc1Oc1ccc(cc1)C[C@H]1c3cc(c(OC)cc3CCN1C)Oc1c(OC)c(OC)cc3c1[C@H](C2)N(C)CC3
pIC50 (MDA-MB-231): 5.13
pIC50 [1]: 5.70
pIC50 (PC-3): 5.35
pIC50 (HEL): 5.41
pIC50 (L02): 4.87
pIC50 (K562): 5.51

COc1cc(NS(=O)(=O)c2cc(Cl)cc(Cl)c2)c2cc1Oc1ccc(cc1)C[C@H]1c3cc(c(OC)cc3CCN1C)Oc1c(OC)c(OC)cc3c1[C@H](C2)N(C)CC3
pIC50 (MDA-MB-231): 5.41
pIC50 [1]: 5.43
pIC50 (PC-3): 5.47
pIC50 (HEL): 5.25
pIC50 (L02): 4.86
pIC50 (K562): 5.83

COc1cc(NS(=O)(=O)c2c(C(C)C)cc(C(C)C)cc2C(C)C)c2cc1Oc1ccc(cc1)C[C@H]1c3cc(c(OC)cc3CCN1C)Oc1c(OC)c(OC)cc3c1[C@H](C2)N(C)CC3
pIC50 (MDA-MB-231): 5.27
pIC50 [1]: 5.67
pIC50 (PC-3): 5.26
pIC50 (HEL): 5.27
pIC50 (L02): 4.49
pIC50 (K562): 5.17

COc1cc(NS(=O)(=O)c2ccc(C(C)(C)C)cc2)c2cc1Oc1ccc(cc1)C[C@H]1c3cc(c(OC)cc3CCN1C)Oc1c(OC)c(OC)cc3c1[C@H](C2)N(C)CC3
pIC50 (MDA-MB-231): 5.28
pIC50 [1]: 5.39
pIC50 (PC-3): 5.31
pIC50 (HEL): 5.02
pIC50 (L02): 4.58
pIC50 (K562): 5.50

COc1cc(NS(=O)(=O)c2ccccc2Cl)c2cc1Oc1ccc(cc1)C[C@H]1c3cc(c(OC)cc3CCN1C)Oc1c(OC)c(OC)cc3c1[C@H](C2)N(C)CC3
pIC50 (MDA-MB-231): 5.13
pIC50 [1]: 5.39
pIC50 (PC-3): 5.33
pIC50 (HEL): 5.46
pIC50 (L02): 5.10
pIC50 (K562): 5.45

COc1cc([N+](=O)[O-])c2cc1Oc1ccc(cc1)C[C@H]1c3cc(c(OC)cc3CCN1C)Oc1c(OC)c(OC)cc3c1[C@H](C2)N(C)CC3
pIC50 (MDA-MB-231): 4.95
pIC50 [1]: 4.92
pIC50 (PC-3): 5.17
pIC50 (HEL): 5.13
pIC50 (K562): 5.04

CCCS(=O)(=O)Nc1cc(OC)c2cc1C[C@H]1c3c(cc(OC)c(OC)c3Oc3cc4c(cc3OC)CCN(C)[C@H]4Cc3ccc(cc3)O2)CCN1C
pIC50 (MDA-MB-231): 5.29
pIC50 [1]: 5.39
pIC50 (PC-3): 5.18
pIC50 (HEL): 5.22
pIC50 (L02): 4.90
pIC50 (K562): 5.38

COc1cc(NS(=O)(=O)c2ccc(Cl)cc2)c2cc1Oc1ccc(cc1)C[C@H]1c3cc(c(OC)cc3CCN1C)Oc1c(OC)c(OC)cc3c1[C@H](C2)N(C)CC3
pIC50 (MDA-MB-231): 5.32
pIC50 [1]: 5.43
pIC50 (PC-3): 5.53
pIC50 (HEL): 5.59
pIC50 (L02): 4.77
pIC50 (K562): 5.57

COc1cc(NS(=O)(=O)C(F)(F)F)c2cc1Oc1ccc(cc1)C[C@H]1c3cc(c(OC)cc3CCN1C)Oc1c(OC)c(OC)cc3c1[C@H](C2)N(C)CC3
pIC50 (MDA-MB-231): 5.17
pIC50 [1]: 5.24
pIC50 (PC-3): 5.25
pIC50 (HEL): 5.23
pIC50 (L02): 4.73
pIC50 (K562): 5.15

COc1cc(NS(C)(=O)=O)c2cc1Oc1ccc(cc1)C[C@H]1c3cc(c(OC)cc3CCN1C)Oc1c(OC)c(OC)cc3c1[C@H](C2)N(C)CC3
pIC50 (MDA-MB-231): 5.25
pIC50 [1]: 5.59
pIC50 (PC-3): 5.47
pIC50 (HEL): 5.59
pIC50 (L02): 4.83
pIC50 (K562): 5.45

COc1cc(N)c2cc1Oc1ccc(cc1)C[C@H]1c3cc(c(OC)cc3CCN1C)Oc1c(OC)c(OC)cc3c1[C@H](C2)N(C)CC3
pIC50 (MDA-MB-231): 5.45
pIC50 [1]: 5.20
pIC50 (PC-3): 5.57
pIC50 (HEL): 5.18
pIC50 (K562): 5.52

COc1cc(NS(=O)(=O)c2cccc3cccnc23)c2cc1Oc1ccc(cc1)C[C@H]1c3cc(c(OC)cc3CCN1C)Oc1c(OC)c(OC)cc3c1[C@H](C2)N(C)CC3
pIC50 (MDA-MB-231): 5.20
pIC50 [1]: 5.34
pIC50 (PC-3): 5.37
pIC50 (HEL): 5.55
pIC50 (L02): 4.90
pIC50 (K562): 5.86
